In PMC3601665 (Molecular pharmaceutics, 2012):

What was measured:
[1] = tested on: PC3 cells; experiment: Cytotoxicity assay; format: cell-based; settings: read-out: IC50 (Mean ± SE); PC3, PSMA negative, 72 h, n=6
Procedure, shortened: (§1)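 DU145 and LNCaP were grown in RPMI-1640 and PC3 in F-12K, all with 10 % FBS. Cells were seeded at 5,000 per well. After 12 h, test compound (free or micelle-loaded) in PBS was added at 0, 0.1, 1, 5, 10, 50 or 100 μM. PBS and TCA served as negative and positive controls. After 72 h, 55-μM resazurin solution was added for 4 h at 37 °C, then resorufin fluorescence was read (ex 560/em 590 nm). IC50 was taken as the midpoint between controls on each plate.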

[2] = tested on: DU145 cells; experiment: Cytotoxicity assay; format: cell-based; settings: read-out: IC50 (Mean ± SE); DU145, PSMA negative, 72 h, n=6
Procedure, shortened: as §1

[3] = tested on: pAkt (Ser-473) in LNCaP cells; experiment: Western blot assay of Akt phosphorylation; format: cell-based; settings: 2-μM drug, 100-ng/mL EGF, 30 min, serum-starved LNCaP
Procedure, shortened: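 Cells were lysed in buffer with protease inhibitors, and protein was quantified by BCA. Equal protein amounts were run on 10 % SDS-PAGE and transferred to nitrocellulose. Blots were probed for phospho-Akt (Ser-473) and total Akt, followed by HRP-conjugated secondary antibodies and chemiluminescent detection.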

[4] = tested on: LNCaP cells; experiment: Cytotoxicity assay; format: cell-based; settings: for selective cytotoxicity: LNCaP versus DU145 and PC3; for IC50: read-out: IC50 (Mean ± SE), LNCaP, PSMA positive, PTEN-deficient, 72 h, n=6
Procedure, shortened: as §1

[5] = tested on: cell growth; settings: cited from earlier work

Cc1cc(C(C)N(CCO)c2ccccc2)c2nc(N3CCOCC3)cc(=O)n2c1 (centres unmarked) [BL05]
IC50 [1]: 23.4 ± 0.74 µM
IC50 [2]: 32.4 ± 0.67 µM
phosphorylation of Akt (Ser473) [3]: inhibited phosphorylation of Akt
selective cytotoxicity [4]: selective cytotoxicity to LNCaP cells
IC50 [4]: 4.04 ± 0.11 µM

CC1(C)C(=CC=C2CCCC(C=CC3=[N+](CCCCS(=O)(=O)[O-])c4ccc5ccccc5c4C3(C)C)=C2Cl)N(CCCCS(=O)(=O)[O-])c2ccc3ccccc3c21.[Na+] [IR-820]
concentration at which cell growth is significantly inhibited [5]: greater than 5 μM

Cc1cc(C(C)Nc2ccccc2)c2nc(N3CCOCC3)cc(=O)n2c1 (centres unmarked) [TGX-221]
IC50 [1]: 18.2 ± 0.85 µM
IC50 [2]: 35.6 ± 0.12 µM
phosphorylation of Akt (Ser473) [3]: inhibited phosphorylation of Akt
selective cytotoxicity [4]: selective cytotoxicity to LNCaP cells
IC50 [4]: 3.98 ± 0.18 µM
